From ChEMBL document CHEMBL1800020, “Synthesis, conformation and biology of naphthoxylosides” (Bioorg Med Chem, 2011)
Active and inactive are the calls of the source. The calls are words filed in the database; no cut-off is given here.

Legend:
HCC70 [1] = assay: Induction of glycosaminoglycan chains priming from beta-D-xylopyranoside in human HCC70 cells using [35S]-Sulfate after 30 mins by beta counting; assay type: functional, cell-based
Outline: (§1)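 Confluent monolayers incubated with xylosides in low-sulfate labeling medium with 2 mM glutamine and 20 µCi/mL [35S]sulfate; xylosides diluted from 20 mM stocks in Me2SO/water 1:1. Medium collected, labeled polyanions captured on DEAE-cellulose, free primed GAG chains separated from PG on Octyl-Sepharose. Ethanol-precipitated, sized by Superose 6 gel-permeation FPLC, radioactivity counted by beta counter.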

CCD-1095SK = assay: Induction of glycosaminoglycan chains priming in human CCD-1095SK cells using [35S]-Sulfate after 30 mins by beta counting; assay type: functional, cell-based; outline: as §1
HCC70 [2] = assay: Antiproliferative activity against human HCC70 cells after 96 hrs by crystal violet staining method; assay type: functional; details: read-out: ED50 (the source's name)
Outline: (§2)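 Normal breast fibroblasts (CCD-1095Sk) or HCC70 breast carcinoma cells seeded at 5000 cells/well, in MEM or RPMI-1640 with 10% fetal calf serum. After 24 h, switched to serum-free Ham's F-12 with insulin (10 µg/mL) and transferrin (25 µg/mL) plus increasing xyloside concentrations, 96 h total. Fixed in 1% glutaraldehyde, stained with 0.1% crystal violet, lysed in 1% Triton X-100, read at A600. ED50 taken from % of untreated growth.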

[3] = Antiproliferative activity against human CCD-1095SK cells after 96 hrs by crystal violet staining method; assay type: cell-based; details: for GI50 at 96 h: CCD-1095SK cells, read-out: ED50; outline: as §2
HCC70 [4] = assay: Inhibition of endogenous proteoglycans production in human HCC70 cells at 0.1 mM; assay type: functional
HCC70 [5] = assay: Inhibition of glycosaminoglycan chains priming from beta-D-xylopyranoside in human HCC70 cells at 0.1 mM; assay type: functional

| Compound | Activity (HCC70 [1]) | Activity (CCD-1095SK) | EC50 (HCC70 [2]; Homo sapiens, HCC70, 96 h) [µM] | GI50 at 96 h [3] [µM] | inhibition at 100 µM (HCC70 [4]) [%] | inhibition at 100 µM (HCC70 [5]) [%] | EC50 (HCC70 [2]) [µM] | GI50 ([3]; ccd-1095sk, 96 h, read-out: ED50 (the source's name)) [µM] |
| --- | --- | --- | --- | --- | --- | --- | --- | --- |
| CO[C@@H]1[C@@H](O)[C@H](Oc2ccc3ccccc3c2)OC[C@H]1O | inactive | inactive | 145 | 17 | – | – | – | – |
| O[C@H]1[C@H](Oc2ccc3ccccc3c2)OCC[C@@H]1O | inactive | inactive | 284 | 285 | 24 | – | – | – |
| O[C@@H]1[C@@H](O)[C@H](Oc2ccc3ccccc3c2)OC[C@H]1F | inactive | inactive | 37 | 32 | 33 | 23 | – | – |
| O[C@@H]1[C@@H](O)[C@H](Oc2ccc3ccccc3c2)OC[C@H]1O (stereo in doubt; 1b) | Active | Active | – | – | – | – | 91 | 243 |
| O[C@@H]1CO[C@@H](Oc2ccc3ccccc3c2)[C@H](O)C1 | inactive | inactive | 179 | 79 | – | – | – | – |
| O[C@@H]1[C@@H](O)[C@H](Oc2ccc3ccccc3c2)OC[C@@H]1O | inactive | inactive | 371 | 48 | – | – | – | – |
| CO[C@@H]1CO[C@@H](Oc2ccc3ccccc3c2)[C@H](O)[C@H]1O | inactive | inactive | 135 | 93 | – | – | – | – |
| O[C@H]1[C@H](Oc2ccc3ccccc3c2)OC[C@@H](O)[C@@H]1F | inactive | inactive | 94 | 72 | – | – | – | – |
| Oc1ccc2cc(O[C@@H]3OC[C@@H](O)[C@H](O)[C@H]3O)ccc2c1 | Active | Active | – | – | – | – | – | – |
| O[C@@H]1[C@@H](F)[C@H](Oc2ccc3ccccc3c2)OC[C@H]1O | inactive | inactive | 22 | 12 | – | – | – | – |
| O[C@H]1[C@H](Oc2ccc3ccccc3c2)OC[C@@H](O)[C@H]1O | inactive | inactive | 178 | 182 | – | – | – | – |
| CO[C@H]1[C@H](Oc2ccc3ccccc3c2)OC[C@@H](O)[C@@H]1O | inactive | inactive | 127 | 55 | – | – | – | – |
| O[C@@H]1CO[C@@H](Oc2ccc3ccccc3c2)C[C@H]1O | inactive | inactive | 228 | 19 | – | – | – | – |
